Assay outcomes from PubChem.
HEK293 NFkB inh – lowers PMA/ionomycin-induced NF-kB signal in HEK293 cells; HEK-293 NF-kB luciferase reporter, luminescence; inhibition, % at 3 µM; 0.21% of 62,000 active;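 active = inhibition above the mean of all tested compounds plus 3 SD, cut at about 40% in these data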;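 note: 0% = stimulated DMSO wells and 100% = 10 µM reference inhibitor 5653914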
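System – HEK-293 cells with stable firefly luciferase reporter driven by four HIV NF-kB elements · Doses – one dose, 3 µM · Schedule – 1 h compound pre-incubation, 16 h PMA/ionomycin at 37 °C · Technique – luminescence from luciferase substrate reagent · Measure – percent inhibition normalized per plate to DMSO and reference-inhibitor controls · Replicates – tested once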
HTR1A agonist – activates the human 5-HT1a serotonin receptor; CHO 5-HT1a Ga15 NFAT-bla reporter, FRET ratio; 0% basal, 100% maximal reference agonist; P08908; AID 567; 0.56% of 65,000 active; activation, % at 10 µM;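 active = activation above the screen-wide mean activation plus 3 SD, cut at about 19% in these data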;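 note: 0% = DMSO wells and 100% = 5-CT at EC100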
Target sequence (P08908 whole entry, looked up): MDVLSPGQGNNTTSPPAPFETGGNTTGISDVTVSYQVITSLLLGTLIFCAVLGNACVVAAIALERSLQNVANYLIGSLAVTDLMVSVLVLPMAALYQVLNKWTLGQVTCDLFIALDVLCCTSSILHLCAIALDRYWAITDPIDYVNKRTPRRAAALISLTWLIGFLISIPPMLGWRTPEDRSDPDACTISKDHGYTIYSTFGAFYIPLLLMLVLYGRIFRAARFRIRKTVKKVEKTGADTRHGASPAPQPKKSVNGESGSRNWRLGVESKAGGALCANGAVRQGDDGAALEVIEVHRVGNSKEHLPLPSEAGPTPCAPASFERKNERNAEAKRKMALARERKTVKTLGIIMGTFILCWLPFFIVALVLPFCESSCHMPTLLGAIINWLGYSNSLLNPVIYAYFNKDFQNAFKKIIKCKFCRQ
HTR1E antagonist – blocks the human 5-HT1E serotonin receptor. P28566. CHO 5-HT1E Ga15 NFAT-bla reporter, FRET, antagonist. inhibition, % at 6 µM. 0.99% of 65,000 active. AID 571;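 active = inhibition above a set limit, the mean inhibition across every tested compound plus 3 SD, cut at about 29% in these data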;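 note: signal is the 460 over 535 nm emission ratio of beta-lactamase substrate; 0% = agonist plus DMSO wells and 100% = wells without agonist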
5HT1E ag – agonists of human 5-HT1E serotonin receptor | CHO 5-HT1E Ga15 NFAT-bla reporter, FRET; 0% DMSO wells, 100% control agonist wells | 0.69% of 65,000 active | AID 574 | activation, % at 6 µM | P28566;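 active = activation above a set limit, the screen-wide mean activation plus 3 SD, cut at about 8.5% in these data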;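 note: 100% = positive control agonist at 1 µM giving full maximal response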
Jurkat tox 60K – cytotoxic compounds reducing Jurkat cell viability; AID 463; 1.2% of 56,000 active; inhibition, % at 4 µM; Jurkat E6.1 viability, ATP luminescence, 48 h;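 active = inhibition above the mean inhibition of all tested compounds plus 3 SD, cut at about 28% in these data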
5HT1a antag – antagonists of human 5-HT1a serotonin receptor; inhibition, % at 10 µM; 0.68% of 62,000 active; CHO 5-HT1a Ga15 NFAT-bla reporter, antagonist mode; AID 612;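 active = inhibition above the mean of all tested compounds plus 3 SD, cut at about 43% in these data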;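 note: receptor stimulated by 5-CT agonist at 100 nM near EC80; beta-lactamase reporter measured by ratiometric fluorescence of a cleavable substrate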
Starred values were filed as active, the others as inactive; / = not tested or not shown. Sampled rows, rich in hits. Any-hit rate of the full collection: about 3.3%.

SMILES	HEK293 NFkB inh	HTR1A agonist	HTR1E antagonist	5HT1E ag	Jurkat tox 60K	5HT1a antag
CC(NS(=O)(=O)c1ccccc1)C(N)=O (configuration not stated)	6	-5	-12	-1	2	-6
Cc1nc2c(sc3nc4c(cc32)COC(C)(C)C4)c(=O)n1CC(=O)NCc1ccco1	18	-3	31*	0	/	17
O=S(=O)(NCCc1ccncc1)c1ccc(S(=O)(=O)N2CCCCCC2)cc1	12	0	10	0	-3	4
COc1ccc(OC)c(C2=Nn3c(nnc3-c3cccc(OC(C)C)c3)SC2)c1	17	3	38*	0	-3	14
COc1cccc(/C=N/n2c(C)nc3ccccc3c2=O)c1O	-6	-2	4	0	-3	9
COC(=O)C1=C(N)Oc2cc(C)n(Cc3cccnc3)c(=O)c2C1c1cccc(OC)c1OC (configuration not stated)	8	1	-1	1	-5	-7
CC(=O)C1=C(O)C(=O)N(CCN2CCOCC2)C1c1ccccc1 (configuration not stated)	16	-2	16	9.3*	6	12
CN1CCN(C(c2cccc(C(F)(F)F)c2)c2nnnn2Cc2ccccc2)CC1 (configuration not stated)	7	-2	3	-1	-6	11
COc1ccc(OC)c(C2C(C(C)=O)=C(O)C(=O)N2CCN2CCOCC2)c1 (configuration not stated)	2	-1	-7	0	-3	-8
CCOc1cc(NC(=O)c2ccco2)c(OCC)cc1NC(=O)c1cc(OC)c(OC)c(OC)c1	10	5	8	1	2	-4
CCN(CC)c1ccc2cc(-c3nc4ccccc4n3C)c(=O)oc2c1	40*	16	82*	7	99*	54*
N#Cc1c(-c2ccccc2)cc(C2CC2)nc1N	16	5	33*	0	3	25
O=C(CCN1CCN(c2ccccc2F)CC1)Nc1ccc2c(c1)OCO2	6	8	0	0	-3	84*
Cc1cc(C)nc(N2CCN(c3nc(C)nc4c3oc3ccccc34)CC2)n1	14	0	-9	-1	/	5
COc1ccc(/C=C/C(O)=C2/C(=O)N(C)C3(C)CC2c2ccccc2O3)cc1 (configuration not stated)	12	-1	20	0	10	46*
CC1CCN(CCCNC(=O)c2coc3nc4ccccc4nc23)CC1	-1	-3	-4	1	10	-5
CN(C)c1ccc(-c2nn3c(-c4ccncc4)nnc3s2)cc1	-5	-4	-7	-1	5	-6
CCOc1ccc2nc(NC(=O)c3ccoc3C)sc2c1	-42	1	-6	0	42*	-4
CCC(=O)Nc1cc(C)c(NC(=O)c2ccccc2OC)cn1	11	-2	-2	14*	2	-16
c1ccc(CNc2ncnc3c2cnn3-c2ccccc2)cc1	16	2	29*	0	85*	7
O=C(CCCCn1c(=O)c2ccccc2n(Cc2ccc(F)cc2)c1=O)NCc1ccco1	0	0	4	0	37*	13
O=C(NC1CCS(=O)(=O)C1)OC1CCCCC1 (configuration not stated)	5	-1	5	-1	6	-12
Cc1noc(/C=C/c2ccco2)c1S(=O)(=O)N1CCC(C(=O)N2CCc3ccccc3C2)CC1	6	-5	-7	0	9	6
c1cc(-c2nc3cc(Cc4ccc5oc(-c6ccncc6)nc5c4)ccc3o2)ccn1	18	-1	-2	18*	7	1
COc1cc(N2CN=c3s/c(=C\c4ccccn4)c(=O)n3C2)cc(OC)c1OC	8	-3	-3	0	-2	6
SMILES	HEK293 NFkB inh	HTR1A agonist	HTR1E antagonist	5HT1E ag	Jurkat tox 60K	5HT1a antag
COc1ccc(N2CCn3c2nc2c3c(=O)n(CCCc3ccccc3)c(=O)n2C)c(OC)c1	22	1	-4	0	50*	-3
CC1(C)CC(=O)C(/C=N/n2cnc3ccccc3c2=O)=C(O)C1	8	-1	4	-1	-9	4
Cc1ccc(CNC(=O)C2c3ccccc3C(=O)N3CCc4ccccc4C23)o1 (configuration not stated)	14	-3	7	-1	-4	21
CCOC(=O)c1oc2ccc(S(=O)(=O)Nc3ccc4c(c3)n(C)c(=O)n4C)cc2c1C	26	1	10	0	44*	-4
COc1ccccc1C1C=C(c2ccccc2)Nc2nnnn21 (configuration not stated)	-4	-1	11	1	80*	14
CCOc1cc(C#N)c(NC(=O)c2ccco2)cc1OCC	15	-2	9	0	79*	6
CC1=CC(C)(C)N(C(=O)c2ccccc2)c2ccccc21	16	-3	-2	-1	2	7
O=C(NCc1ccco1)c1ccccc1Nc1ccc(F)cc1	15	-3	29*	-2	/	40
CCN1C(=O)C(C(=O)Nc2ccc(OC)cc2)C2CC1(C)Oc1ccccc12 (configuration not stated)	-10	-1	-2	0	-5	-1
COc1cccc(N2CCN(c3ncnc4c3[nH]c3ccccc34)CC2C)c1 (configuration not stated)	/	4	91*	0	/	/
COc1ccc(C(=O)Nn2cnc3scc(-c4cccs4)c3c2=O)c(O)c1	17	0	-6	0	-9	8
COc1cc(C(=O)N2CCN(c3cccc(C)c3C)CC2)cc(OC)c1OC	35	-2	50*	0	94*	21
CN(C)c1ccc(-c2nn3c(-c4ccccc4Cl)nnc3s2)cc1	34	3	75*	2	82*	45*
Cn1c(=O)cc(SCC(=O)NCCN2CCN(c3ccccc3F)CC2)c2cc(Cl)ccc21	12	-2	-2	3	2	-8
O=c1c2cc(N3CCOCC3)ccc2[nH]c(=S)n1CCCN1CCCC1	17	-1	-8	9.6*	/	4
Cc1ccc(Nc2nnc(SCC(=O)NCc3ccco3)s2)cc1	8	-1	-2	-1	-5	-1
Cn1c(Cl)nc2c1c(=O)n(Cc1cccc(Br)c1)c(=O)n2C	/	36*	4	-1	/	/
CCCN1C(=O)c2ccccc2NC1c1ccc(OC)cc1O (configuration not stated)	28	-3	-3	-1	36*	4
COc1ccc2[nH]c3c(c2c1)CN(C)CC3	14	102*	29*	1	0	7
